The source of these data is paper PMC11062580 (Science Advances, 2024).

Data set [1] has as its system tau aggregation. The note with it: phase 2 (curcumin) and phase 3 (methylene blue/LMTX) trials; cited from earlier work.
The subject of data set [2] is tau K18^+ fibrils. The data set can be described thus: TEM of tau K18+ aggregation with inhibitor. The format is biochemical. The note with it: 20 μM tau K18+, 48 h; 5-100 μM peptide or MNPs-DP 0.005-0.04 mg/ml. The gist of the method: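 Recombinant tau K18+ (20 µM final, PBS pH 7.4) was aggregated with 40 µM ThT, 15 µM heparin and 1 mM DTT at 37°C with 700 rpm double orbital shaking. Test peptide was at 5–100 µM; nanoparticles at 0.005–0.04 mg/ml. For TEM, 6 µl sample went on glow-discharged carbon grids for 5 min, then 2% uranyl acetate for 2 min.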

Data set [3] concerns tau K18^+ fibrils. The data set can be described thus: ThT fragmentation assay of preformed tau K18+ fibrils. It counts as biochemical.
Data set [4] relates to tau K18^+ fibrils. The data set can be described thus: TEM of preformed tau K18+ fibrils after treatment. The format is biochemical. Conditions: 7-DP 2.5-100 μM or MNPs-DP 0.005-0.02 mg/ml, 24 hours.
Data set [5] concerns tau K18^+ fibrils. The data set can be described thus: Dot blot with anti-amyloid OC antibody. The note with it: 7-DP 2.5-100 μM or MNPs-DP 0.005-0.02 mg/ml, 24 h. The format is biochemical.
In data set [6] the test system is AD tau fibrils. The data set can be described thus: TEM of AD-extracted tau fibrils after treatment. The format is biochemical. Conditions: 0.02 mg/ml (86 μM 7-DP for MNPs-DP), 48 hours, 37°C; n = 10 images.
Data set [7] concerns C57BL/6J mice brain. Description: BBB penetration, Fe in brain by ICP-MS. It counts as in vivo, mouse. Conditions: 10 mg/kg tail vein with intranasal mannitol; 2 hours; n = 3 per group. The gist of the method:
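Wild-type C57BL/6J mice aged 2 months received 20 μl of 2% mannitol intranasally, then test nanoparticles at 10 mg/kg by tail vein; controls received PBS. Mice were euthanized after 2 h and perfused. Half-brains were dried at 105°C, digested in concentrated HNO3/HCl at 80°C for 2 h and diluted. Fe was quantified by ICP-MS.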

A short description of data set [8]: Body weight of PS19 mice. The format is in vivo, mouse. Conditions: 10 mg/kg i.v. weekly for 10 weeks, with intranasal mannitol; n = 13 per group.
The subject of data set [9] is PS19 mice. Description: Barnes maze test. The note with it: 10 mg/kg i.v. weekly for 10 weeks. The format is in vivo, mouse. In a few lines: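 Mice were seeded with K18+ fibrils (2-month males, 6-month females) and given weekly tail-vein 10 mg/kg for 10 weeks plus intranasal mannitol; PBS vehicle; C57BL/6J controls. Maze had 20 holes with an escape box. Acquisition was 10 trials (2/day, 15-min interval, 2 min each). Probe came 1 day later: tunnel replaced, 90 s, with primary latency and target-hole entries. Testing was blinded and randomized.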

Data set [10] deals with PS19 mice. The data set can be described thus: Novel object recognition test. It counts as in vivo, mouse. The note with it: 10 mg/kg i.v. weekly for 10 weeks, n = 13. The gist of the method:
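PS19 mice seeded with K18+ fibrils, then weekly i.v. 10 mg/kg for 10 weeks with intranasal mannitol; PBS vehicle. Arena habituation was 10 min, 24 h before testing. Acquisition: two identical objects, 10 min. After 90 min in the home cage, retention: one familiar and one novel object, 10 min. Exploration was nose, mouth or forepaw contact. DR = TC/(TR + TC); […].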

Data set [11] has as its system PS19 mice. Description: Serum AST as index of hepatic toxicity. It counts as in vivo, mouse. Conditions: 10 mg/kg i.v. weekly for 10 weeks; n = 13; ELISA. In general terms: An ELISA detects its analyte on a solid surface through an enzyme-linked reagent.
The subject of data set [12] is PS19 mice. The data set can be described thus: H&E histology of major organs. The format is in vivo, mouse. The note with it: 10 mg/kg i.v. weekly for 10 weeks. The gist of the method:
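Seeded PS19 mice were treated weekly i.v. at 10 mg/kg for 10 weeks with intranasal mannitol. Heart, liver, spleen, lung and kidney (n = 3) were fixed in 4% buffered formalin at 4°C overnight and embedded in paraffin. Sections of 5 µm were stained with hematoxylin and eosin.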

Data set [13] concerns phosphorylated tau (ptau) pSer^202/Thr^205. Description: AT8 immunohistochemistry of hippocampus. It counts as in vivo, mouse. The note with it: 10 mg/kg i.v. weekly for 10 weeks; n = 6 per group. In a few lines: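 PS19 mice seeded stereotaxically with 1.5 µl recombinant K18+ tau fibril seeds (5 µg/µl). Dosing began 2 weeks later: tail-vein 10 mg/kg weekly for 10 weeks, with intranasal mannitol; vehicle was PBS. Brain sections were stained with AT8 (pSer202/Thr205) at 4°C overnight, then biotinylated anti-mouse secondary (1:1000, 1 h, 37°C). AT8-positive staining was quantified in hippocampal CA1 and CA3.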

As to `COc1cc(/C=C/C(=O)CC(=O)/C=C/c2ccc(O)c(OC)c2)ccc1O` [curcumin], the clinical efficacy result in data set [1] was “have yet to show efficacy in treating disease”.
In the case of `CN(C)c1ccc2nc3ccc(=[N+](C)C)cc-3sc2c1` [methylene blue/LMTX, methylene blue], in data set [1], the clinical efficacy entry is given as “have yet to show efficacy in treating disease”.
In the case of MNPs-D-TLKIVWC [MNPs-DP], the “counts and length of tau K18+ fibrils (TEM)” value in [2] was “reduced the length of tau fibrils in a dose-dependent manner”. For the same compound, in [3] (20 μM tau K18+ fibrils, MNPs-DP or MNPs 0.02 mg/ml, added at 10 hours, reference 50 μM 7-DP), the “fragmentation of preformed tau K18+ fibrils, MNPs-DP and MNPs (ThT)” value is reported as “fragmented preformed tau K18^+ fibrils as evidenced by the decrease of ThT signal”. For the same compound, the “dose-dependent ThT fluorescence intensity of tau K18+ fibrils” value in [3] (7-DP 2.5-100 μM or MNPs-DP 0.005, 0.01, 0.02 mg/ml) is reported as “reduction of ThT fluorescence intensity”. The “dose-dependent number/abundance of tau K18+ fibrils under TEM” value in data set [4] was “reduction of the abundance of tau K18^+ fibrils and a concurrent increase in the number of globular species”. The “binding of anti-amyloid OC antibody to tau K18+ fibrils” value in data set [5] is “decrease of binding to anti-amyloid OC antibody”. Also, in data set [6], the “fragmentation of AD-extracted tau fibrils by MNPs-DP or MNPs” value is “fragmented AD-extracted tau fibrils after a 48-hour incubation”. Also, the “BBB penetration” value in data set [7] is “can cross the BBB”. In addition, in data set [8], the “body weight of PS19 mice” value was “consistent increase in body weights”. Further, the “memory function in probe trial, overall” value in [9] (compared with PBS-treated PS19 mice) was “comparable performance to WT mice and a significant improvement in memory function compared with PBS-treated PS19 mice”. Further, the “latency time to find escape hole, learning period” value in [9] (n = 13, 6 days) is recorded as “learned a new task quicker with a shorter latency time to find the escape hole compared to the vehicle- or naked MNP-treated PS19 mice”. In addition, the “exploration of novel versus familiar object” value in data set [10] (90-min interval) is on record as “explored the novel object significantly longer than the familiar one”. Moreover, in data set [10] (versus vehicle), the “discriminatory index (DI)” value is “appeared to significantly improve the discriminatory index”; the “discriminatory ratio (DR)” value was “appeared to significantly improve the discriminatory index (DI; Fig. 5G) and discriminatory ratio (DR)”. Moreover, in [11], the “serum AST levels” value is “comparable to the vehicle groups”. In [12] (H&E, n = 3, 100 day post-injection), the “histology of liver, spleen, heart, lung, kidney” value was “no evidence of toxic changes or cell death in cellular structures”. The “overall toxicity after 10 weeks” value in data set [12] (PS19 mice) is reported as “without apparent toxic side effects in other body systems”. The “AT8-positive tau pathology in hippocampus CA1 and CA3” value in data set [13] was “significantly limited tau pathology in both the CA1 and CA3 regions”.
